According to ChEMBL document CHEMBL3588754, “Parallel Synthesis of Hexahydrodiimidazodiazepines Heterocyclic Peptidomimetics and Their in Vitro and in Vivo Activities at μ (MOR), δ (DOR), and κ (KOR) Opioid Receptors” (J Med Chem, 2015):

Assays:
[1] = target: Mu-type opioid receptor (Rattus norvegicus, UniProt P33535); assay: Displacement of [3H]DAMGO from mu opioid receptor in rat cortices by competition binding assay
How it was run: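 Rat cortex membranes were prepared in 50 mM Tris pH 7.4, preincubated at 37 °C for 30 min, and resuspended with 2 mg/mL bovine serum. Assay used 2 nM [3H]DAMGO. Binding was stopped by filtration through BSA-soaked GF/B filters, followed by scintillation counting. IC50 was converted to Ki. Values are mean ± SD of two experiments, each in duplicate.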

[2] = target: Kappa-type opioid receptor (Cavia porcellus, UniProt P41144); assay: Displacement of [3H]U69593 from kappa opioid receptor in guinea pig cortices and cerebella by competition binding assay
How it was run: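 Guinea pig cortex and cerebellum membranes were prepared in 50 mM Tris pH 7.4 with 10 mM MgCl2. Assay used 2 nM [3H]U69,593, incubated 2 h at 25 °C. Unlabeled U50,488 defined nonspecific binding. Filtration was through GF/B filters, with scintillation counting. Ki is mean ± SD of two experiments, each in duplicate.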

[3] = target: Delta-type opioid receptor (Rattus norvegicus, UniProt P33533); assay: Displacement of [3H]DPDPE from delta opioid receptor in rat cortices by competition binding assay
How it was run: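 Rat cortex membranes were prepared in 50 mM Tris pH 7.4 with 10 mM MgCl2 and 200 μM PMSF. Assay used 2 nM [3H]DPDPE, incubated 2.5 h at 25 °C. Unlabeled DPDPE defined nonspecific binding. Filtration was through BSA-soaked GF/B filters, with scintillation counting. Ki is mean ± SD of two experiments, each in duplicate.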

SMILES	Ki [1] [µM]	Ki [2] [µM]	Ki [3] [µM]
CC(C)[C@H]1CN=C2C=C3N(CCc4ccccc4)[C@@H](Cc4ccc(O)cc4)CN3[C@@H](Cc3ccccc3)CN21	1.11	1.9	1.38
Oc1ccc(C[C@H]2CN3C(=CC4=NC[C@H](Cc5ccccc5)N4C[C@@H]3Cc3ccccc3)N2CCc2ccccc2)cc1	3.15	> 10	1.28
Oc1ccc(C[C@H]2CN3C(=CC4=NC[C@H](Cc5ccc(O)cc5)N4C[C@@H]3Cc3ccccc3)N2)cc1	0.605	2.37	0.069
Oc1ccc(C[C@H]2CN3C(=CC4=NC[C@H](Cc5ccccc5)N4C[C@@H]3Cc3ccc(O)cc3)N2)cc1	1.18	4.14	0.338
CC(C)C[C@H]1CN2C(=CC3=NC[C@H](C(C)C)N3C[C@@H]2Cc2ccccc2)N1	> 10	1.08	≥ 10
Oc1ccc(C[C@H]2CN3C(=CC4=NC[C@H](Cc5ccccc5)N4C[C@@H]3Cc3ccccc3)N2)cc1	0.566	8.39	2.09
CC(C)C[C@H]1CN2C(=CC3=NC[C@H](C(C)C)N3C[C@@H]2Cc2ccccc2)N1CCc1ccccc1	2.75	1.4	1.02
Oc1ccc(C[C@H]2CN3C(=CC4=NC[C@H](Cc5ccc(O)cc5)N4C[C@@H]3Cc3ccc(O)cc3)N2CCc2ccccc2)cc1	0.246	1.55	0.392
